ARFGAP1 inh: rat ARFGAP1 inhibition. inhibition, % at 16.5 µM. 360,000 compounds, 0.26% hits. Arfgap1-stimulated ARF1 GTP hydrolysis, GDP FP detection;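 active means inhibition above a per-plate limit, mean inhibition of low control wells plus 3 SD, cut at about 25% in these data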;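 further: 0% = DMSO wells with enzyme and 100% = wells lacking Arfgap1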
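System: truncated rat Arfgap1 GAP domain / Benchmarks: high control wells lacking Arfgap1, low control full reaction with DMSO / Times: compound-enzyme preincubation 20 min, reaction 120 min, detection 60 min, 25 °C / Repeats: one replicate per compound / Also added: human ARF1(Δ1-17)-GTP substrate / Measured by: Tracer-displacement fluorescence polarization with EDTA stop, 620/688 nm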
CSN inh: blocks human CSN-mediated cullin deneddylation; Q92905; inhibition, % at 12.5 µM; 360,000 compounds, 0.38% hits; Purified CSN, SCF-Nedd8-OG deneddylation, fluorescence polarization;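 active means pattern-corrected inhibition above about 35%, with an unprinted fluorescence ratio check between 0.5 and 1.5, limit read from the data, passing the limit was not always enough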;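 further: 0% = enzyme with substrate and 100% = substrate without enzyme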
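Assay system: Purified human Csn5 enzyme expressed in HEK293T cells | Amount: Enzyme 0.24 nM | Measured by: Fluorescence polarization readout | Medium: Tris/NaCl/DTT buffer, pH 7.5 | Compound dosing: One concentration, 12.5 µM, 0.25% DMSO | Times: 90 min incubation of compound, enzyme and substrate at room temperature | Control set: no-enzyme wells high, enzyme-with-substrate wells low | Read-out: % inhibition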
ASAP1 inh: ASAP1 ArfGAP inhibition | inhibition, % at 16.5 µM | 360,000 compounds, 0.19% hits | ASAP1-stimulated ARF1 GTP hydrolysis, GDP FP detection; in the data active means inhibition above about 25%;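 further: 0% = vehicle with enzyme and substrate and 100% = no enzyme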
HNF4A DNA FP: change in binding of human HNF4 alpha to DNA | P41235 | HNF4a-FITC DNA binding, fluorescence polarization, 1 h | 360,000 compounds, 0.3% hits | AID 1224865 | activity change, % at 10 µM; in the data active means activity change above about 30%, passing the limit was not always enough
CSN deneddyl val: Csn5 (human) deneddylation inhibition, single-concentration validation | AID 720654 | inhibition, % at 16.6 µM | shares compounds with CSN inh | Csn5 deneddylation of SCF-Nedd8OG, fluorescence polarization, 90 min | 540 compounds, 62% hits; in the data active means inhibition above about 50%;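 further: 0% = DMSO with enzyme and 100% = no enzyme wells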
MMP-2 counter: counter-screen for CSN deneddylation inhibitors: human MMP-2 inhibition. shares compounds with CSN inh. recombinant MMP-2, FRET substrate fluorescence, 60 min. inhibition, % at 16.6 µM. 540 compounds, 33% hits;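 active means corrected plate-normalized z-score of 5 or more, or -5 or less, or inhibition of 15% or more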;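 further: plate controls were DMSO wells with enzyme for no effect and buffer wells lacking MMP-2 for full effect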
Thrombin cntr: thrombin (bovine) inhibition, counter-screen for CSN hits. shares compounds with CSN inh. bovine thrombin cleavage of Ub4-pepOG, fluorescence polarization. inhibition, % at 16.6 µM. 540 compounds, 49% hits. AID 720656;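 active means inhibition at or above a set limit, with a fluorescence interference ratio between 0.5 and a set maximum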
Target sequence (P00735 whole entry, looked up): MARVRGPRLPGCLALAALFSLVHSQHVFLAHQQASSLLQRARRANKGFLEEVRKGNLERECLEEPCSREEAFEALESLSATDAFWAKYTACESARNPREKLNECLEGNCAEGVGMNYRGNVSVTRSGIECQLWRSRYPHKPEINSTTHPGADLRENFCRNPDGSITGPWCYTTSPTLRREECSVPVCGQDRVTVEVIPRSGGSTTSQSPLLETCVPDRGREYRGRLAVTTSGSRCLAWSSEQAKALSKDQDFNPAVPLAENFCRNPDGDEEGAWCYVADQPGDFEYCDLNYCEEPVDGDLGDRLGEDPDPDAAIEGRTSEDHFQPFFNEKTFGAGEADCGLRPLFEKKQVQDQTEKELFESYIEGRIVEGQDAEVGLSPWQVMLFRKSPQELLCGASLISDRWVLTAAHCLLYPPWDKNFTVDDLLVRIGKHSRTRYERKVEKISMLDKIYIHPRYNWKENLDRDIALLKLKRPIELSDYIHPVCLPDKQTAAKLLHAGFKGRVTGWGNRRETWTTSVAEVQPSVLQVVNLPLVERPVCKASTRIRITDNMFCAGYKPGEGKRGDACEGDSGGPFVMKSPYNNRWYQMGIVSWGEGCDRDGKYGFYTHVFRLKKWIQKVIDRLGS
HNF4a DNA conf: change in binding of human HNF4 alpha to DNA, retest; activity change, % at 12.5 µM; HNF4A-FITC DNA binding, fluorescence polarization, 1 h; shares compounds with HNF4A DNA FP; 210 compounds, 99% hits; call rule not given here
* marks the source's active call; other numbers are inactive results; nt = not tested or not shown. An excerpt weighted towards active compounds, which were near 0.95% of everything screened.

SMILES	ARFGAP1 inh	CSN inh	ASAP1 inh	HNF4A DNA FP	MMP-2 counter	Thrombin cntr	others
O=C1NC(=O)N(CCNc2ncc(C(F)(F)F)cc2Cl)C(=O)C1/C=N/OCc1c(F)cccc1Cl (stereo unspecified)	4	4	10	0	nt	nt
Brc1ccc(C2N3CCCN23)cc1 (stereo unspecified)	-6	-2	-11	-2	nt	nt
O=C(N/N=C/c1c(O)n(-c2cccc3ccccc23)c(=O)[nH]c1=O)c1ccncc1	0	32	-8	39*	nt	nt	HNF4a DNA conf=49*
O=c1[nH]c(=S)n(-c2ccccc2)c(O)c1/C=N/N1CCCCC1c1cccnc1 (stereo unspecified)	-15	37*	1	36*	nt	nt	HNF4a DNA conf=61*
COc1ccc(N2C(=O)NC(=O)/C(=C\c3ccc([N+](=O)[O-])s3)C2=O)cc1	-6	3	-14	0	nt	nt
CCOC(=O)c1c(-n2c(C)cc(C=C3C(=O)NC(=S)NC3=O)c2C)sc2c1CCCC2	nt	49*	nt	-6	31*	12	CSN deneddyl val=83*
COc1ccc(CN2C(=O)NC(=O)/C(=C/c3ccc([N+](=O)[O-])s3)C2=O)cc1	-10	42*	-11	3	12	4	CSN deneddyl val=35
O=C1NC(=O)C2(CCN(c3ccccc3)CC2)C(=O)N1	9	0	-4	0	nt	nt
CCn1c(O)c(C(=O)CC2NCCc3ccccc32)c(=O)n(CC)c1=S (stereo unspecified)	nt	19	nt	36	nt	nt
O=C(N/N=C/c1c(O)n(CCc2ccccc2)c(=O)[nH]c1=O)c1ccncc1	3	-1	-18	12	nt	nt
COc1ccccc1N1C(=O)NC(=O)/C(=C/c2ccc([N+](=O)[O-])s2)C1=O	-4	nt	5	nt	nt	nt
O=C1NC(=O)N(c2ccc(F)cc2)C(=O)/C1=C/c1ccc(N2CCOCC2)cc1	15	-4	2	0	nt	nt
O=C1NC(=O)N(Cc2ccc(F)cc2)C(=O)/C1=C\c1ccc([N+](=O)[O-])s1	-25	35*	0	-9	15*	0	CSN deneddyl val=34
Cc1ccccc1NC(=NCCCN1CC1)Nc1ccccc1C	5	117*	-11	174	26*	29*	CSN deneddyl val=-59
O=C1NC(=O)N(Cc2ccc(F)cc2)C(=O)/C1=C\c1ccc(N2CCCC2)cc1	10	38*	8	-2	1	6	CSN deneddyl val=98*
COc1ccc(CN2C(=O)NC(=O)/C(=C\c3cc(OC)c(OC)c(OC)c3)C2=O)cc1	4	4	-7	6	nt	nt
COc1ccc(CN2C(=O)NC(=O)/C(=C\c3ccco3)C2=O)cc1	-8	62*	6	-6	20*	15*
Cc1nc2sccc2c(=O)n1-c1ccccc1Cl	5	3	-5	1	nt	nt
COc1cccc(NP2(=O)OCC(C)([N+](=O)[O-])CO2)c1 (stereo unspecified)	-8	3	12	0	nt	nt
c1cncc(C2CC(c3cccs3)n3ncnc3N2)c1 (stereo unspecified)	4	0	0	2	nt	nt
O=c1[nH]c(=O)n(Cc2ccccc2)c(O)c1C=NCCCO	4	31	2	35*	nt	nt	HNF4a DNA conf=61*
